Measured values from publication PMC3600638 (Biomaterials, 2013).
Counter-ions that a name gives are not always drawn.

Legend:
H460 cells [1] = test: In vitro cell viability; assay type: cell-based, human; settings: 48 h, MTT
Outline: (§1)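 Cells seeded at 1×10⁴ per well in 96-well plates. A range of test compound concentrations was added at 30% confluence, then 48 h at 37°C. MTT at 0.5 mg/mL final for 4 h at 37°C, formazan dissolved in DMSO, A570 read. Viability expressed as % of untreated cells; IC50 derived; mean ± S.D., n=3.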

BxPC-3 cells [2] = test: In vitro cell viability; assay type: cell-based, human; settings: 48 h, MTT
Outline: as §1

H460 cells [3] = test: In vitro caspase-3/7 activation; assay type: cell-based, human; settings: 1.8 μM, 48 h
Outline: (§2)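 H460 or BxPC-3 cells grown in RPMI-1640 with 10% FBS at 37°C and 5% CO₂. 2×10⁵ cells per well in 6-well plates, exposed to 1.8 μM test compound for 48 h. Lysed in RIPA buffer with protease inhibitors, protein measured by BCA, and 40 μg protein assayed with a commercial caspase-3/7 activity kit.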

BxPC-3 cells [4] = test: In vitro caspase-3/7 activation; assay type: cell-based, human; settings: 1.8 μM, 48 h
Outline: as §2

H460 xenografts [5] = test: In vivo caspase-3/7 activation in tumors; parameters: species or system nude mice; settings: 3 daily IV injections, 7.5 μmol/Kg, 24 h after last injection
Outline: (§3)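 Female nude mice, 6–8 weeks old, with s.c. right-flank xenografts (5×10⁶ cells in PBS), n=3. Three daily IV doses of 7.5 μmol/Kg; tumors taken 24 h after the last dose. Tissue homogenised and sonicated in RIPA with protease inhibitors, spun 14,000 rpm for 10 min at 4°C. 40 μg protein (BCA) assayed with a caspase-3/7 kit.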

BxPC-3 xenografts [6] = test: In vivo caspase-3/7 activation in tumors; parameters: species or system nude mice; settings: 3 daily IV injections, 7.5 μmol/Kg, 24 h after last injection
Outline: as §3

H460 xenografts [7] = test: Western blot of tumor lysates; assay type: in vivo, nude mice; settings: 3 daily IV injections
Outline: (§4)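 Tumors from xenograft-bearing nude mice harvested 24 h after three daily IV injections; RIPA lysates prepared. 40 μg protein per lane on 4–12% SDS-PAGE, transferred to PVDF, blocked 1 h in 5% milk. Mouse monoclonal PARP-1 and rabbit polyclonal cyclin D1 antibodies (1:500) overnight at 4°C. β-actin (1:4000) as loading control; secondaries 1:4000 for 1 h; ECL detection.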

BxPC-3 xenografts [8] = test: Western blot of tumor lysates; assay type: in vivo, nude mice; settings: 3 daily IV injections
Outline: as §4

Pharmacokinetic profile = assay type: in vivo, nude mice; settings: IV bolus, H460 xenograft model
Outline: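 Nanoparticles co-loaded with trace ³H-CTP as a marker of entrapped drug, given as an IV bolus to nude mice bearing H460 tumors. 30 μL blood drawn from the orbital venous plexus at 20 min, 1, 2, 4, 8 and 24 h, bleached with 30% H₂O₂ and counted by liquid scintillation. %ID in blood calculated with the initial value set at 100%; PK parameters from a non-compartmental fit.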

H460 subcutaneous tumors = test: Tumor growth inhibition study; assay type: in vivo, nude mice; settings: H460 xenograft, 4 IV injections every other day, 7.5 μmol/Kg
Outline: (§5)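 Female nude mice, 6–8 weeks old, inoculated s.c. with 5×10⁶ cells. Dosing began day 12 at 150–200 mm³ tumor volume, mice randomised into 6 groups (n=5). IV injections every other day ×4 at 7.5 μmol/Kg. Calipers every other day, V = 0.5×W²×L; body weight recorded every other day; mice euthanised when a tumor reached 20 mm.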

[9] = test system: BxPC-3 subcutaneous tumors; test: Tumor growth inhibition study; assay type: in vivo, nude mice; settings: BxPC-3 xenograft, 4 IV injections every other day, 7.5 μmol/Kg
Outline: as §5

H460 cells [10] = test: In vitro cellular uptake of NBD-labeled LCPs; assay type: cell-based, human; settings: pre-incubation with 50 μM haloperidol for 1 h

Structure (SMILES) | cell viability (H460 cells [1]) | cell viability (BxPC-3 cells [2]) | in vitro caspase-3/7 activity (H460 cells [3]) | in vitro caspase-3/7 activity (BxPC-3 cells [4]) | caspase-3/7 activity in tumors (H460 xenografts [5]) | caspase-3/7 activity in tumors (BxPC-3 xenografts [6]) | cleaved PARP in tumors (H460 xenografts [7]) | cleaved PARP in tumors (BxPC-3 xenografts [8]) | AUMC (Pharmacokinetic profile) [h^2·%] | tumor growth inhibition (H460 subcutaneous tumors) | tumor growth inhibition [9] | effect on cellular uptake of AA-modified LCP (H460 cells [10])
Nc1ccn([C@@H]2O[C@H](COP(=O)(O)OP(=O)(O)OP(=O)(O)O)[C@@H](O)C2(F)F)c(=O)n1 [GTP, Gemcitabine triphosphate tris(triethylammonium) salt] | decreased the cell viability | decreased the cell viability | significantly higher than the control | significantly higher than the control | did not elicit caspase activity in vivo | did not elicit caspase activity in vivo | did not induce PARP elevation | did not induce PARP elevation | 25.34 | limited therapeutic effects | limited therapeutic effects | –
Nc1ccn([C@@H]2O[C@H](CO)[C@@H](O)C2(F)F)c(=O)n1 [Gem, 2′, 2′-difluoro 2′-deoxycytidine] | decreased the cell viability | decreased the cell viability | significantly higher than the control | significantly higher than the control | did not elicit caspase activity in vivo | did not elicit caspase activity in vivo | did not induce PARP elevation | did not induce PARP elevation | – | limited therapeutic effects | limited therapeutic effects | –
O=C(CCCN1CCC(O)(c2ccc(Cl)cc2)CC1)c1ccc(F)cc1 [haloperidol] | – | – | – | – | – | – | – | – | – | – | – | significantly reduced the cellular uptake of AA-modified LCP
